In ChEMBL document CHEMBL2401686, “Synthesis of novel 1-[5-(4-methoxy-phenyl)-[1,3,4]oxadiazol-2-yl]-piperazine derivatives and evaluation of their in vivo anticonvulsant activity” (Eur J Med Chem, 2013):

Experiments:
Rattus norvegicus [1] = test: Anticonvulsant activity in Wistar rat maximal electroshock seizure model assessed as decrease in ratio of extension phase and flexion phase at 100 mg/kg, po administered 30 mins prior to test; format: functional
Summary of the method: (§1)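 Male Wistar rats, n = 6 per group; 100 mg/kg given orally as solution in 1% sodium carboxymethyl cellulose, 30 min before maximal electroshock; observed 2 min. E/F is extension phase (s)/flexion phase (s). % protection = (control − test)/control × 100 against vehicle control; phenytoin 100 mg/kg reference; mean values.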

Mus musculus [2] = test: Neurotoxicity in mouse assessed as inability to maintain equilibrium on rod at 100 mg/kg, po after 1 hr by rotarod test relative to control; format: toxicity, organism-based; set-up: dose 100 mg/kg, route oral; conditions: in vivo
Summary of the method: (§2)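 Mice pre-trained on accelerating rotorod (10 rpm, rod diameter 3.2 cm), then dosed orally at 100 mg/kg. Neurotoxicity is failure to keep equilibrium on the rod for at least 1 min in each of three trials, checked at 0.5, 1, 2 and 4 h. Reported as animals showing neurotoxicity per number tested (n = 4); phenytoin standard.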

Rattus norvegicus [3] = test: Anticonvulsant activity in Wistar rat assessed as protection against maximal electroshock-induced seizure at 100 mg/kg, po administered 30 mins prior to test relative to control; format: functional; summary of the method: as §1
Mus musculus [4] = test: Neurotoxicity in mouse assessed as inability to maintain equilibrium on rod at 100 mg/kg, po after 4 hrs by rotarod test relative to control; format: toxicity, organism-based; set-up: dose 100 mg/kg, route oral; conditions: in vivo; summary of the method: as §2
Mus musculus [5] = test: Neurotoxicity in mouse assessed as inability to maintain equilibrium on rod at 100 mg/kg, po after 2 hrs by rotarod test relative to control; format: toxicity, organism-based; set-up: dose 100 mg/kg, route oral; conditions: in vivo; summary of the method: as §2
Mus musculus [6] = test: Neurotoxicity in mouse assessed as inability to maintain equilibrium on rod at 100 mg/kg, po after 0.5 hrs by rotarod test relative to control; format: toxicity, organism-based; set-up: dose 100 mg/kg, route oral; conditions: in vivo; summary of the method: as §2

Compound | Ratio (Rattus norvegicus [1]) | Activity (Mus musculus [2]) | Activity (Rattus norvegicus [3]) | Activity (Mus musculus [4]) | Activity (Mus musculus [5]) | Activity (Mus musculus [6])
COc1ccc(-c2nnc(N3CCN(S(=O)(=O)c4ccc(Br)c(C)c4)CC3)o2)cc1 | 6.29 | 0% | 52.42% | 0% | 0% | 0%
COc1ccc(-c2nnc(N3CCN(S(=O)(=O)c4ccc(C(C)(C)C)cc4)CC3)o2)cc1 | 7.64 | 0% | 17.32% | 0% | 0% | 0%
COc1ccc(-c2nnc(N3CCN(S(=O)(=O)c4ccc(I)cc4)CC3)o2)cc1 | 6.57 | 0% | 50.43% | 0% | 0% | 0%
COc1ccc(-c2nnc(N3CCN(S(=O)(=O)c4c(C)noc4C)CC3)o2)cc1 | 2.34 | 0% | 71.25% | 0% | 0% | 0%
O=C1NC(=O)C(c2ccccc2)(c2ccccc2)N1 [PHENYTOIN] | 1.98 | 0% | 75.88% | 0% | 0% | 0%
COc1ccc(-c2nnc(N3CCN(S(=O)(=O)c4ccccc4[N+](=O)[O-])CC3)o2)cc1 | 5.49 | 0% | 59.64% | 0% | 0% | 0%
COc1ccc(-c2nnc(N3CCN(S(=O)(=O)c4ccc(Br)cc4)CC3)o2)cc1 | 6.51 | 0% | 50.79% | 0% | 0% | 0%
COc1ccc(-c2nnc(N3CCN(S(=O)(=O)c4cc(Cl)sc4Cl)CC3)o2)cc1 | 2.11 | 0% | 73.47% | 0% | 0% | 0%
COc1ccc(-c2nnc(N3CCN(S(C)(=O)=O)CC3)o2)cc1 | 8.15 | 0% | 10.63% | 25% | 25% | 0%
COc1ccc(-c2nnc(N3CCN(S(=O)(=O)c4ccc(Oc5ccccc5)cc4)CC3)o2)cc1 | 1.96 | 0% | 74.31% | 0% | 0% | 0%
COc1ccc(-c2nnc(N3CCN(S(=O)(=O)c4ccc(C)cc4)CC3)o2)cc1 | 7.68 | 0% | 17.03% | 25% | 25% | 0%
COc1ccc(-c2nnc(N3CCN(S(=O)(=O)c4ccc(-c5ccccc5)cc4)CC3)o2)cc1 | 7.11 | 0% | 23.34% | 0% | 0% | 0%
COc1ccc(-c2nnc(N3CCN(S(=O)(=O)c4ccc(C#N)cc4)CC3)o2)cc1 | 6.34 | 0% | 42.4% | 0% | 0% | 0%
COc1ccc(-c2nnc(N3CCN(S(=O)(=O)c4ccc5ccccc5c4)CC3)o2)cc1 | 6.96 | 0% | 31.54% | 25% | 25% | 0%
COc1ccc(-c2nnc(N3CCN(S(=O)(=O)c4ccc(C(F)(F)F)cc4[N+](=O)[O-])CC3)o2)cc1 | 1.91 | – | 77.64% | – | – | –
COc1ccc(-c2nnc(N3CCN(S(=O)(=O)c4cccc(C(F)(F)F)c4)CC3)o2)cc1 | 6.11 | 0% | 53.01% | 0% | 0% | 0%
